Measurements of several laboratories.
Protocols differ between the studies behind these lines.

CS(=O)(=O)CCNCc1ccc(-c2ccc3ncnc(Nc4ccc(OCc5cccc(F)c5)c(Cl)c4)c3c2)o1  Tmax (nude mouse, plasma; oral, 100 mg/kg, single dose): 120 min
CO[C@H]1CC[C@H](N2C(=O)CNc3ncc(-c4ccc(C(C)(C)O)nc4)nc32)CC1  Cmax (human, plasma; oral, 15 mg, multiple doses, patients): 92 ng/mL
CCc1ccc(Cc2cc([C@@H]3O[C@H](CO)[C@@H](O)[C@H](O)[C@H]3O)cc3c2CCC3)cc1  Tmax (male C57BL/6 mouse, plasma; oral, 0.3 mg/kg): 30 min
CC(C)(O)c1cn(-c2ccc(-c3cccc(S(C)(=O)=O)c3)cc2)c(C(C)(C)c2ccccc2Cl)n1  Vd (male cynomolgus monkey, plasma; intravenous, 1 mg/kg, single dose): 1.3 L/kg
C=CC(=O)N1CC2CC(n3nc(-c4ccc(C(=O)Nc5ccccn5)cc4)c4c(N)ncnc43)CC2C1 (stereo not shown)  Tmax (SCID mouse, plasma; oral, 1 mg/kg): 15 min
Cn1cc(-c2ccc(S(=O)(=O)[C@@H]3C[C@@H](C(=O)NC4(C#N)CC4)N(C(=O)C4(C(F)(F)F)CC4)C3)c(C(F)(F)F)c2)cn1  Cmax (human, plasma; oral, 600 mg, single dose, fasted, healthy volunteers): 1300 ng/mL
CC=Cc1ccc(O)c(OC)c1  Tmax (mouse, brain; intranasal, 100 mg/kg): 5 min
CC(C)(C)c1ccc(O)c(CN(Cc2cc(C(C)(C)C)ccc2O)C2CCC(NC(N)=O)CC2)c1 (stereo not shown)  Tmax (male C57BL/6 mouse, plasma; intraperitoneal, 10 mg/kg, single dose): 15 min
Nc1cc(N2CCCCC2)nc(N)[n+]1[O-]  efflux ratio (Caco-2; 10 µM, 2 h, pH 7.4): 1.72
CCc1nc2c(C)cc(N3CCN(CC(=O)N4CC(O)C4)CC3)cn2c1N(C)c1nc(-c2ccc(F)cc2)c(C#N)s1  Cmax (human, plasma; intravenous, 0.1 mg, single dose, fasted, healthy volunteers): 9.37 ng/mL
CC(C)(O)c1cn(-c2ccc(-c3cc(F)c(CO)c(S(C)(=O)=O)c3)cc2F)c(C(C)(C)c2c(Cl)cccc2Cl)n1  Vd (male cynomolgus monkey, plasma; intravenous, 1 mg/kg, single dose): 2.9 L/kg
CN1CCC(c2ccccc2CC(C)(C)Nc2nc(N3CCOCC3)nc(-n3c(C(F)F)nc4ccccc43)n2)CC1  Vd (cynomolgus monkey, plasma; intravenous, 2 mg/kg, single dose): 8 L/kg
COc1cc(C(=O)NC2CCN(C)CC2)c(F)cc1Nc1ncc(C(F)(F)F)c(Oc2cccc3c2C(=O)N(C)C3)n1  Cmax (human, plasma; oral, 200 mg, multiple doses, once daily, steady state, patients): 2580 nM
